What was measured:
[1] = biological target: T1, Angiotensin II receptor (AT-1) type-1 (Rattus norvegicus, UniProt P29089+P25095); experiment: Inhibitory concentration against binding of [125I]angiotensin II to rat liver expressing Angiotensin II receptor
T1 sequence (P29089 whole entry): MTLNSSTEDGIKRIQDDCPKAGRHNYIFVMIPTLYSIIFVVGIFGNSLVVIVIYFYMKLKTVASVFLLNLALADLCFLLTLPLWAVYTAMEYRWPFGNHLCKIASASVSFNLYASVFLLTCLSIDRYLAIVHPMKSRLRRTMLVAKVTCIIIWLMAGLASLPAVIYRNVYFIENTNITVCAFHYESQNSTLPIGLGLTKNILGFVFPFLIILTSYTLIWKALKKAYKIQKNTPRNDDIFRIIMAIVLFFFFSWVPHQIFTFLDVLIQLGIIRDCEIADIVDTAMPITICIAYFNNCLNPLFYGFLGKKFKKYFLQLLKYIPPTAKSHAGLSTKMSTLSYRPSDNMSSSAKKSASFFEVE
T1 sequence (P25095 whole entry): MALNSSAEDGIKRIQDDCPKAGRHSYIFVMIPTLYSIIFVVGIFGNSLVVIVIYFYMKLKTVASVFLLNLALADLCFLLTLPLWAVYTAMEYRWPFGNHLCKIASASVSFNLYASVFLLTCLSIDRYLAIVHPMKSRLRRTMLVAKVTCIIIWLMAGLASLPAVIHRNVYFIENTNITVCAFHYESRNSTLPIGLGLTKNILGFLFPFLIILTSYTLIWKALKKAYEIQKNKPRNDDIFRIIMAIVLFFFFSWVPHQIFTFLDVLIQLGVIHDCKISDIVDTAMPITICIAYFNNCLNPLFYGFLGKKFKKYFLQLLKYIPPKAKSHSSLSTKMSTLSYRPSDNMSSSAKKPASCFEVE
In short: (§1)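 Rat liver membranes homogenized in 10 mM HEPES pH 7.4 with protease inhibitors, captopril and PMSF. Nonspecific binding defined with 1.0 µM saralasin. No BSA. IC50 by nonlinear fit to mass-action equation from at least five or six concentrations.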

Rattus norvegicus [2] = experiment: Effect on mean arterial pressure after oral dosing at 10 mg/kg to renal hypertensive rats; format: functional, Artery
In short: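 Male Sprague-Dawley rats, bilateral renal artery clipping at 5 weeks, used 10-12 weeks later; aortic cannula to neck, 48 h recovery; rats with mean BP <150 mmHg excluded. Compound suspended in 0.5% methocel in water, oral gavage 10 mg/kg in 2 mL/kg to conscious rats (n = 5-6). BP and heart rate recorded continuously, averaged over 30-min intervals.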

Rattus norvegicus [3] = experiment: Tested in vivo for effective dose (iv) that produces inhibition of pressor response to Angiotensin II in conscious normotensive rats; format: functional
[4] = biological target: T1, Angiotensin II receptor (AT-1) type-1; experiment: Tested for inhibitory concentration against AT1 receptor binding affinity in rat liver; in short: as §1

Which results are given for `CCCCc1nc(-n2cccc2C(=O)C(F)(F)F)c(C(=O)OC)n1Cc1ccc(-c2ccccc2-c2nn[nH]n2)cc1`?
IC50 [1]: 3.57 nM; Change in BP (Rattus norvegicus [2]): -19

How did the IC50 [1] turn out when `CCCCc1nc(-n2cccc2)c(C(=O)O)n1Cc1ccc(-c2ccccc2-c2nn[nH]n2)cc1` was run?
The IC50 was 1.57 nM.

And the “Change in BP” value (Rattus norvegicus [2])?
The value was -27.

And the ED50 (Rattus norvegicus [3])?
The ED50 was 38 µg/min/kg.

How did the IC50 [1] turn out when `CCCc1nc(-n2cccc2C(O)C(F)(F)F)c(C(=O)O)n1Cc1ccc(-c2ccccc2-c2nn[nH]n2)cc1` (stereo not given) was run?
Its IC50 is 1.04 nM.

`CCCc1nc(-n2cccc2)c(/C=C/C(=O)O)n1Cc1ccc(-c2ccccc2-c2nn[nH]n2)cc1` was tested. Which IC50 [1] did it give?
The IC50 was 4 nM.

Which IC50 [1] does the source give for `CCCc1nc(-n2ccc(C(=O)O)c2)c(C(=O)O)n1Cc1ccc(-c2ccccc2-c2nn[nH]n2)cc1` here?
Its IC50 is 25.1 nM.

What does the source list for `CCCc1nc(-n2cccc2C(=O)C(F)(F)F)c(C(=O)OC)n1Cc1ccc(-c2ccccc2-c2nn[nH]n2)cc1`?
IC50 [1]: 3.64 nM; Change in BP (Rattus norvegicus [2]): -28; ED50 (Rattus norvegicus [3]): 36 µg/min/kg

`CCCc1nc(-n2cccc2C(=O)O)c(C(=O)O)n1Cc1ccc(-c2ccccc2-c2nn[nH]n2)cc1` was tested. Which IC50 [1] did it give?
Its IC50 is 11.2 nM.

With `CCCCc1nc(-n2cccc2)c(C(=O)c2ccccc2)n1Cc1ccc(-c2ccccc2-c2nn[nH]n2)cc1` as the molecule, how does the IC50 [1] read?
The IC50 was 23.3 nM.

`CCCc1nc(-n2c(C)ccc2C)c(CO)n1Cc1ccc(-c2ccccc2-c2nn[nH]n2)cc1` was tested. Which IC50 [1] did it give?
Its IC50 is 23.8 nM.

How did the IC50 [1] turn out when `CCCc1nc(-n2ccc(C(=O)OC)c2C)c(C(=O)O)n1Cc1ccc(-c2ccccc2-c2nn[nH]n2)cc1` was run?
The IC50 was 1.37 nM.

For `CCCc1nc(-n2cccc2C(=O)C(F)(F)F)c(C(=O)O)n1Cc1ccc(-c2ccccc2-c2nn[nH]n2)cc1`, which IC50 [1] is on record?
The IC50 was 0.58 nM.

And the “Change in BP” value (Rattus norvegicus [2])?
The value was -29.

What about the ED50 (Rattus norvegicus [3]) of the same molecule?
Its ED50 is 6.23 µg/min/kg.

With `Cc1ccc(C)n1-c1nc(C2CC2)n(Cc2ccc(-c3ccccc3-c3nn[nH]n3)cc2)c1C(=O)O` as the molecule, how does the IC50 [1] read?
The IC50 was 2.81 nM.

What about the “Change in BP” value (Rattus norvegicus [2]) of the same molecule?
Its value is -11.

With `CCCc1nc(-n2c(Cl)ccc2Cl)c(C(=O)O)n1Cc1ccc(-c2ccccc2-c2nn[nH]n2)cc1` as the molecule, how does the IC50 [1] read?
Its IC50 is 0.14 nM.

What does the source list for `CCCc1nc(-n2c(C)ccc2C)c(/C=C/C(=O)O)n1Cc1ccc(-c2ccccc2-c2nn[nH]n2)cc1`?
IC50 [1]: 3.32 nM; Change in BP (Rattus norvegicus [2]): -8; ED50 (Rattus norvegicus [3]): 16.4 µg/min/kg

What does the source list for `CCCc1nc(-n2c(C)ccc2C)c(C(=O)OC)n1Cc1ccc(-c2ccccc2-c2nn[nH]n2)cc1`?
IC50 [1]: 20.9 nM; Change in BP (Rattus norvegicus [2]): -8

Which results are given for `CCCc1nc(-n2c(C)ccc2C)c(C(=O)O)n1Cc1ccc(-c2ccccc2-c2nn[nH]n2)cc1`?
IC50 [1]: 0.82 nM; Change in BP (Rattus norvegicus [2]): -26

For `CCCc1nc(-n2c(C)ccc2CCC)c(C(=O)OC)n1Cc1ccc(-c2ccccc2-c2nn[nH]n2)cc1`, which IC50 [1] is on record?
Its IC50 is 15.1 nM.

`CCCc1nc(-n2ccc(C(=O)OCC)c2)c(C(=O)OC)n1Cc1ccc(-c2ccccc2-c2nn[nH]n2)cc1` was tested. Which IC50 [1] did it give?
Its IC50 is 158 nM.

For `CCCCc1nc(-n2cccc2)c(C#N)n1Cc1ccc(-c2ccccc2-c2nn[nH]n2)cc1`, which IC50 [1] is on record?
The IC50 was 209 nM.

For `CCCc1nc(-n2c(C)ccc2C)c(C#N)n1Cc1ccc(-c2ccccc2-c2nn[nH]n2)cc1`, which IC50 [1] is on record?
The IC50 was 188 nM.

`CCCc1nc(-n2c(Cl)ccc2Cl)c(C(=O)OCC)n1Cc1ccc(-c2ccccc2-c2nn[nH]n2)cc1` was tested. Which IC50 [1] did it give?
The IC50 was 3.93 nM.

`CCCc1nc(C(F)(F)C(F)(F)F)c(C(=O)O)n1Cc1ccc(-c2ccccc2-c2nn[nH]n2)cc1` was tested. Which IC50 [4] did it give?
Its IC50 is 3.4 nM.

`CCCCc1nc(-n2cccc2C(=O)C(F)(F)F)c(C(=O)O)n1Cc1ccc(-c2ccccc2-c2nn[nH]n2)cc1` was tested. Which IC50 [1] did it give?
The IC50 was 2.37 nM.

And the “Change in BP” value (Rattus norvegicus [2])?
The value was -16.

`CCCc1nc(-n2cccc2)c(C#N)n1Cc1ccc(-c2ccccc2-c2nn[nH]n2)cc1` was tested. Which IC50 [1] did it give?
Its IC50 is 332 nM.

`CCCc1nc(-n2cccc2C(=O)O)c(C#N)n1Cc1ccc(-c2ccccc2-c2nn[nH]n2)cc1` was tested. Which IC50 [1] did it give?
Its IC50 is 103 nM.

How did the IC50 [1] turn out when `CCCc1nc(-n2cccc2C(=O)O)c(C(N)=O)n1Cc1ccc(-c2ccccc2-c2nn[nH]n2)cc1` was run?
The IC50 was 8.76 nM.

Which IC50 [1] does the source give for `CCCc1nc(-n2cccc2)c(C(=O)O)n1Cc1ccc(-c2ccccc2-c2nn[nH]n2)cc1` here?
The IC50 was 1.71 nM.

What about the “Change in BP” value (Rattus norvegicus [2]) of the same molecule?
Its value is -25.

What about the ED50 (Rattus norvegicus [3]) of the same molecule?
Its ED50 is 27 µg/min/kg.

Which IC50 [1] does the source give for `CCCc1nc(-n2ccc(C(=O)O)c2C)c(C(=O)O)n1Cc1ccc(-c2ccccc2-c2nn[nH]n2)cc1` here?
The IC50 was 11 nM.

Which IC50 [1] does the source give for `CCCc1nc(-n2cccc2C(O)C(F)(F)F)c(C#N)n1Cc1ccc(-c2ccccc2-c2nn[nH]n2)cc1` (stereo not given) here?
Its IC50 is 233 nM.

With `CCCc1nc(-n2cccc2)c(/C=C(\C)C(=O)O)n1Cc1ccc(-c2ccccc2-c2nn[nH]n2)cc1` as the molecule, how does the IC50 [1] read?
Its IC50 is 2.5 nM.

How did the IC50 [1] turn out when `CCCc1nc(-n2cccc2C(=O)OC)c(C#N)n1Cc1ccc(-c2ccccc2-c2nn[nH]n2)cc1` was run?
The IC50 was 53.3 nM.

Which IC50 [1] does the source give for `CCCc1nc(-n2cccc2C(=O)C(F)(F)F)c(C#N)n1Cc1ccc(-c2ccccc2-c2nn[nH]n2)cc1` here?
Its IC50 is 171 nM.

What does the source list for `CCCc1nc(-n2cccc2)c(C(=O)OCC)n1Cc1ccc(-c2ccccc2-c2nn[nH]n2)cc1`?
IC50 [1]: 12.2 nM; Change in BP (Rattus norvegicus [2]): -22

For `CCCc1nc(-n2c(C)ccc2C)c(/C=C/C(=O)OC)n1Cc1ccc(-c2ccccc2-c2nn[nH]n2)cc1`, which IC50 [1] is on record?
Its IC50 is 21.6 nM.

How did the IC50 [1] turn out when `CCCc1nc(-n2ccc(C(=O)OCC)c2)c(C(=O)O)n1Cc1ccc(-c2ccccc2-c2nn[nH]n2)cc1` was run?
The IC50 was 22 nM.

How did the IC50 [1] turn out when `CCCCc1nc(-n2cccc2)cn1Cc1ccc(-c2ccccc2-c2nn[nH]n2)cc1` was run?
The IC50 was 27 nM.

Which IC50 [1] does the source give for `CCCc1nc(-n2cccc2)c(/C=C(\C)C(=O)OCC)n1Cc1ccc(-c2ccccc2-c2nn[nH]n2)cc1` here?
The IC50 was 2.8 nM.

What about the “Change in BP” value (Rattus norvegicus [2]) of the same molecule?
Its value is -12.

With `COC(=O)c1c(-n2c(C)ccc2C)nc(C2CC2)n1Cc1ccc(-c2ccccc2-c2nn[nH]n2)cc1` as the molecule, how does the IC50 [1] read?
Its IC50 is 65.5 nM.

`CCCc1nc(-n2cccc2)cn1Cc1ccc(-c2ccccc2-c2nn[nH]n2)cc1` was tested. Which IC50 [1] did it give?
Its IC50 is 5.6 nM.

For `CCCc1nc(-n2cccc2C=O)c(C(=O)O)n1Cc1ccc(-c2ccccc2-c2nn[nH]n2)cc1`, which IC50 [1] is on record?
Its IC50 is 0.8 nM.

`CCCc1nc(-n2c(C)ccc2CCC)c(C(=O)O)n1Cc1ccc(-c2ccccc2-c2nn[nH]n2)cc1` was tested. Which IC50 [1] did it give?
Its IC50 is 0.9 nM.

What about the Change in BP (Rattus norvegicus [2]) of the same molecule?
Its Change in BP is -6.

With `CCCc1nc(-n2ccc(C(=O)OC)c2C)c(C(=O)OC)n1Cc1ccc(-c2ccccc2-c2nn[nH]n2)cc1` as the molecule, how does the IC50 [1] read?
Its IC50 is 18.8 nM.

`CCCc1nc(-n2c(C)ccc2C)c(C=O)n1Cc1ccc(-c2ccccc2-c2nn[nH]n2)cc1` was tested. Which IC50 [1] did it give?
Its IC50 is 13.7 nM.

What does the source list for `CCCCc1nc(Cl)c(C(=O)O)n1Cc1ccc(-c2ccccc2-c2nn[nH]n2)cc1` [CARBOXYLIC ACID METABOLITE]?
Change in BP (Rattus norvegicus [2]): -22; ED50 (Rattus norvegicus [3]): 13.6 µg/min/kg

Which “Change in BP” value (Rattus norvegicus [2]) does the source give for `CCCCc1nc(Cl)c(CO)n1Cc1ccc(-c2ccccc2-c2nnn[nH]2)cc1` [LOSARTAN] here?
Its value is -27.

What about the ED50 (Rattus norvegicus [3]) of the same molecule?
Its ED50 is 75.9 µg/min/kg.

Reference: ChEMBL document CHEMBL1127049, “Nonpeptide angiotensin II receptor antagonists. 2. Design, synthesis, and structure-activity relationships of 2-alkyl-4-(1H-pyrrol-1-yl)-1H-imidazole derivatives: profile of 2-propyl-1-[[2'-(1H-tetrazol-5-yl)-[1,1' -biphenyl]-4-yl]-methyl]-4-[2-(trifluoroacetyl)-1H-pyrrol-1-yl]-1H- …” (J Med Chem, 1993)
